Measured values published in ChEMBL document CHEMBL1165999, “Cytotoxic ent-kaurane diterpenoids from Isodon rubescens var. lushiensis” (J Nat Prod, 2010).

Experiments:
HL-60 = assay: Cytotoxicity against human HL60 cells after 48 hrs by MTT assay; type: functional, cell-based; details: HL-60, 48 h
Procedure, shortened: (§1)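 Cells grown in RPMI-1640 or DMEM with 10% FBS at 37 °C, 5% CO2, seeded at 1 × 10^5 cells/mL. Adherent lines were left 12 h to attach; suspension cells were added just before dosing. Various concentrations were tested in triplicate for 48 h, with cisplatin and paclitaxel controls. MTT (100 µg) was then added for 4 h, cells lysed in 20% SDS-50% DMF, and OD read at 595 nm. IC50 was calculated by the Reed-Muench method.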

SMMC-7721 = assay: Cytotoxicity against human SMMC7721 cells after 48 hrs by MTT assay; type: functional, cell-based; details: SMMC-7721, 48 h; procedure, shortened: as §1
A549 = assay: Cytotoxicity against human A549 cells after 48 hrs by MTT assay; type: functional, cell-based; details: A549, 48 h; procedure, shortened: as §1
SK-BR-3 = assay: Cytotoxicity against human SK-BR-3 cells after 48 hrs by MTT assay; type: functional, cell-based; details: SK-BR-3, 48 h; procedure, shortened: as §1
PANC-1 = assay: Growth inhibition of human PANC1 cells after 48 hrs by MTT assay; details: PANC-1, 48 h

SMILES	IC50 (HL-60) [µM]	IC50 (SMMC-7721) [µM]	IC50 (A549) [µM]	IC50 (SK-BR-3) [µM]	IC50 (PANC-1) [µM]
C=C1C(=O)[C@@]23[C@H](O)C[C@@H]4[C@@](C)(CO)CCC[C@@]4(COC(C)=O)[C@@H]2CC[C@@H]1[C@H]3O [ISOLUSHININ H]	2.5	> 10	> 10	6.1	6.6
C=C1C(=O)[C@@]23[C@H](O)C[C@@H]4C(C)(C)CCC[C@@]4(CO)[C@@H]2[C@@H](O)C[C@@H]1[C@H]3O [KAMEBAKAURININ]	1.8	> 10	> 10	> 10	> 10
C=C1C(=O)[C@@]23[C@H](O)C[C@@H]4C(C)(C)CCC[C@@]4(COC(C)=O)[C@@H]2[C@@H](O)C[C@@H]1[C@H]3O [FLEXICANLIN A]	0.64	9.9	9.8	> 10	5.7
C=C1C(=O)[C@@]23[C@@H]4C[C@@H]5C(C)(C)CCC[C@@]5([C@@H](OC)O4)[C@@H]2[C@@H](OC(C)=O)C[C@@H]1[C@H]3O [ISOLUSHININ D]	1.1	4.7	6.4	6.4	7
C=C1C(=O)[C@@]23[C@@H]4C[C@@H]5C(C)(C)CCC[C@@]5([C@@H](OCC)O4)[C@@H]2[C@@H](O)C[C@@H]1[C@H]3O	0.64	3.5	4.2	2.4	5.2
CO[C@@H]1OC[C@]2(C)CCC[C@]3(COC(=O)[C@@]45C[C@@H](CC[C@H]43)[C@H](C)C5=O)[C@H]12 [LUDONGNIN G]	> 10	> 10	> 10	> 10	> 10
C=C1C(=O)[C@]23[C@H](O)[C@H]1CC[C@H]2[C@@]12CO[C@]3(O)[C@@H](O)[C@@H]1C(C)(C)CC[C@@H]2O [ORIDONIN]	3.9	> 10	> 10	> 10	> 10
C=C1C(=O)[C@@]23CC[C@@H]4C(C)(C)CC[C@H](O)[C@@]4(C)[C@@H]2[C@@H](O)C[C@@H]1[C@H]3O [PHYLLOSTACHYSIN H]	6.4	> 10	> 10	> 10	> 10
C=C1C(=O)[C@]23C[C@H]1C[C@@H](O)[C@H]2[C@@]1(CCC[C@@]2(C)COC(=O)[C@H]21)COC3=O [LUDONGNIN A]	3.1	> 10	> 10	> 10	> 10
C=C1[C@@H](O)[C@]23[C@H](O)[C@H]1CC[C@H]2[C@@]12CO[C@@]3(O)[C@@H](O)[C@@H]1C(C)(C)CC[C@@H]2O [ENMENOL]	6.7	> 10	> 10	> 10	> 10
CC(=O)O[C@H]1C(=O)[C@@]2(C)[C@H]([C@H](OC(=O)c3ccccc3)[C@]3(O)C[C@H](OC(=O)[C@H](O)[C@@H](NC(=O)c4ccccc4)c4ccccc4)C(C)=C1C3(C)C)[C@]1(OC(C)=O)CO[C@@H]1C[C@@H]2O [PACLITAXEL]	< 0.008	< 0.008	1.4	0.11	< 0.008
C=C1[C@@H]2CC[C@H]3[C@]45CC[C@@H]6OC4O[C@@H](C[C@@H]5C6(C)C)[C@]3(C2)[C@@H]1O [ISOLUSHININ A]	> 10	> 10	> 10	> 10	> 10
C=C1C(=O)[C@@]23[C@@H]4C[C@@H]5C(C)(C)[C@H](O)CC[C@@]5([C@@H](OC)O4)[C@@H]2[C@@H](O)C[C@@H]1[C@H]3O [ISOLUSHININ F]	> 10	> 10	> 10	> 10	> 10
C=C1C(=O)[C@@]23[C@H](O)C[C@@H]4C(C)(C)CCC[C@@]4(C)[C@@H]2[C@@H](O)C[C@@H]1[C@H]3O [PHYLLOSTACHYSIN F]	0.85	5.5	3.3	3.3	4.5
C=C1[C@@H]2C[C@@H](O)[C@@H]3[C@](C2)(C(=O)O[C@H]2CC[C@@]4(C)CO[C@H]5OC[C@]23[C@H]54)[C@@H]1O [SCULPONEATIN B]	> 10	> 10	> 10	> 10	> 10
C=C1C(=O)[C@@]23[C@@H]4C[C@@H]5C(C)(C)CCC[C@@]5([C@@H](O)O4)[C@@H]2[C@@H](O)C[C@@H]1[C@H]3O	1.2	6.2	5.9	4.4	8.6
C=C1C(=O)[C@@]23[C@H](O)C[C@@H]4C(C)(C)CCC[C@@]4(COC(C)=O)[C@@H]2[C@@H](O)[C@H](O)[C@@H]1[C@H]3O [ISOLUSHININ G]	> 10	> 10	> 10	> 10	> 10
C=C1[C@@H]2CC[C@H]3[C@]45CCC[C@@](C)(COC(C)=O)[C@H]4[C@H](O)[C@](O)(OC5)[C@]3(C2)[C@@H]1O [ISOLUSHININ B]	> 10	> 10	> 10	> 10	> 10
C=C1C(=O)[C@@]23[C@@H]4C[C@@H]5C(C)(C)CCC[C@@]5([C@@H](OC)O4)[C@@H]2[C@@H](O)C[C@@H]1[C@H]3O	0.95	4.4	5.6	3.3	9.8
